The values that follow come from the array DNA melting data of Ke et al. (doi:10.1101/2024.01.08.574731).

Series [1] in a line: folding enthalpy; higher = less favourable; fluorescence melt of hairpins on a sequencing array, two-state fit. To be noted: sodium 0.088 M. A digest of the protocol:
(§1)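 With Cy3 and quencher oligos annealed, library hairpins on a sequenced MiSeq flow cell were imaged for Cy3 fluorescence in 50 mM Na-HEPES pH 8.0, 25 mM NaCl, in 2.5 °C steps up to 60 °C. Melting temperature and folding enthalpy were derived from bootstrapped two-state fits of signals normalised to pre-quench Cy3 and to control constructs. Four replicates were combined by inverse variance, with fitted temperatures raised by 9.35 °C to match UV melts.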

The nature of series [2]: melting temperature; fluorescence melt of hairpins on a sequencing array, two-state fit, raised by 9.35 °C to match UV melts. As to conditions: sodium 0.088 M. A digest of the protocol:
as §1

For GAAGCGGGAAACCACTTC ((((.((....)).)))), in series [1], the folding enthalpy was -32.1 kcal/mol. Besides, the Tm in series [2] stood at 41.8 °C.

For the sequence GAAGCGGGAAACTGCTTC (((((.(....).))))), the folding enthalpy in series [1] is -40.4 kcal/mol. In addition, the Tm in series [2] came out at 53 °C.

Turning to GAAGCTGGAAACGGCTTC (((((.(....).))))), in series [1], the folding enthalpy was -42.9 kcal/mol. In addition, the Tm in series [2] amounted to 53.4 °C.

As for GAAGCTGGAAACGGTTTC (((.(.(....).).))), in series [1], the folding enthalpy is -10.3 kcal/mol. In addition, the Tm in series [2] worked out at 26 °C.

Regarding GAAGGACCGAAAGGTTTC (((..(((....)))))), the folding enthalpy in series [1] was -10.4 kcal/mol. Besides, the Tm in series [2] was 24 °C.

As to GAAGGACGAAAGTCATTC (((.(((....))).))), the folding enthalpy in series [1] was -30.8 kcal/mol. The Tm in series [2] is 52.1 °C.

Take GAAGGCGAAAGCCCTTC ((((((....))).))): the folding enthalpy in series [1] was -15.3 kcal/mol. Further, in series [2], the Tm worked out at 52.1 °C.

Regarding GAAGGCGAAAGCCCTTTC ((((((....)))..))), the folding enthalpy in series [1] was -10 kcal/mol. In series [2], the Tm came out at 37.6 °C.

With GAAGGCGCGAAAGCGTTC (((..(((....)))))), in series [1], the folding enthalpy was -9.37 kcal/mol. In series [2], the Tm turned out to be 30.9 °C.

For the sequence GAAGGCGGAAACGTCTTC ((((.((....)).)))), in series [1], the folding enthalpy was -45.1 kcal/mol. In addition, the Tm in series [2] worked out at 53.1 °C.

Consider GAAGGGGGAAACCCCTCC (.(((((....))))).), for which, in series [1], the folding enthalpy is -13.1 kcal/mol. The Tm in series [2] was 36.5 °C.

As to GAAGGGGGAAACCTCTTC ((((.((....)).)))), the folding enthalpy in series [1] was -27.7 kcal/mol. Besides, the Tm in series [2] came to 43.1 °C.

As for GAAGGGGGAAACTCCTTC (((((.(....).))))), the folding enthalpy in series [1] was -25.6 kcal/mol. Besides, the Tm in series [2] was determined as 45.6 °C.

On to GAAGGTGCGAAAGCATTC (((..(((....)))))), for which the folding enthalpy in series [1] was -6.16 kcal/mol. Moreover, the Tm in series [2] was 18.4 °C.

In the case of GAAGGTGGAAACACCTTC (((((((....))))))), the folding enthalpy in series [1] is -37.7 kcal/mol. In addition, the Tm in series [2] was 64.6 °C.

GAAGGTGGAAACATCTTC ((((.((....)).)))): the folding enthalpy in series [1] was -30.8 kcal/mol. Besides, in series [2], the Tm was 41.6 °C.

On to GAAGGTGGAAACGTCTTC ((((..(....)..)))), for which, in series [1], the folding enthalpy was -33 kcal/mol. Further, the Tm in series [2] stood at 36.2 °C.

Consider GAAGTACGAAAGTAGTTC (((.(((....))).))), for which the folding enthalpy in series [1] was -34.8 kcal/mol. Also, the Tm in series [2] came out at 46.8 °C.

With GAAGTACGAAAGTATTTC (((.(((....))).))), the folding enthalpy in series [1] was -28.9 kcal/mol. For the same sequence, in series [2], the Tm was 40.5 °C.

Turning to GAAGTAGGAAACTGCTTC ((((.((....)).)))), the folding enthalpy in series [1] was -34.4 kcal/mol. Also, the Tm in series [2] is 43.3 °C.

For GAAGTCCGAAAGGAATTC (((.(((....))).))), the folding enthalpy in series [1] was -30.9 kcal/mol. Further, the Tm in series [2] is 50.1 °C.

Turning to GAAGTGACGAAAGTCTTC (((..(((....)))))), the folding enthalpy in series [1] was -8.64 kcal/mol. Besides, in series [2], the Tm stood at 27.8 °C.

GAAGTGCGAAAGCAATTC (((.(((....))).))): the folding enthalpy in series [1] is -28.2 kcal/mol. Further, in series [2], the Tm turned out to be 52.8 °C.

For GAAGTGGGAAACTACTTC (((((.(....).))))), the folding enthalpy in series [1] was -37.4 kcal/mol. For the same sequence, the Tm in series [2] came to 43.1 °C.

Regarding GAAGTGGGAAACTGCTTC ((((..(....)..)))), the folding enthalpy in series [1] was -26.1 kcal/mol. Further, the Tm in series [2] was found to be 39.6 °C.

For GAAGTTGGAAACAACTCC (.(((((....))))).), in series [1], the folding enthalpy was -19.2 kcal/mol. Also, the Tm in series [2] was 34.1 °C.

As to GAAGTTGGAAACAATTTC (((.(((....))).))), the folding enthalpy in series [1] is -20.4 kcal/mol. Besides, the Tm in series [2] came out at 35 °C.

For the sequence GAAGTTGGAAACGACTTC (((((.(....).))))), in series [1], the folding enthalpy is -39 kcal/mol. Moreover, in series [2], the Tm was 47.4 °C.

For the sequence GAATAAGGAAACTTGTTC (((.(((....))).))), the folding enthalpy in series [1] was -17 kcal/mol. In addition, the Tm in series [2] worked out at 29.6 °C.

Take GAATACGAAAGTATTTC ((((((....))).))): the folding enthalpy in series [1] is -15.8 kcal/mol. Besides, in series [2], the Tm was determined as 38.3 °C.

Regarding GAATACGCGAAAGCGTTC (((..(((....)))))), the folding enthalpy in series [1] is -7.08 kcal/mol. Moreover, the Tm in series [2] came to 26.7 °C.

For GAATACGGAAACGTACTC ((.((((....)))).)), in series [1], the folding enthalpy is -9.11 kcal/mol. Further, the Tm in series [2] was 28.4 °C.

Take GAATATGGAAACATGTTC (((.(((....))).))): the folding enthalpy in series [1] was -32.6 kcal/mol. In series [2], the Tm was found to be 37.6 °C.

For GAATCAGGAAACTGATCC (.(((((....))))).), in series [1], the folding enthalpy is -15.4 kcal/mol. In series [2], the Tm worked out at 32.6 °C.

Regarding GAATCAGGAAACTGGTTC (((.(((....))).))), in series [1], the folding enthalpy was -31.2 kcal/mol. The Tm in series [2] stood at 42.6 °C.

On to GAATCCCGAAAGGGCTTC (((.(((....))).))), for which the folding enthalpy in series [1] is -19.1 kcal/mol. The Tm in series [2] is 41.9 °C.
